# Test results: publication PMC5518655 (Acta Pharmaceutica Sinica. B, 2017)
# How the values were obtained:
# DENV2 NS2B/NS3 protease = DENV2 NS2B/NS3 protease (Dengue virus type 2, UniProt P14340); assay: In vitro DENV2 NS2B/NS3 protease assay with fluorogenic peptide substrate; type: biochemical; details: for inhibition at 50 µM: read-out: inhibition at 50 µmol/L (preliminary screening)
# Method in brief: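 Screened at 50 µmol/L; IC50 measured only when inhibition exceeded 10%. DENV2 NS2B-NS3 (0.57 µmol/L) and test compound in DMSO, in Tris–HCl pH 8.5, preincubated 10 min at 37 °C, 200 rpm. […] added, shaken 60 min more; fluorescence read, blank-subtracted. Triplicates, 3 independent experiments, mean±SD; IC50 read graphically from log concentration vs % inhibition.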
# DEN2 serine protease = details: cited from earlier work
# DENV2 NS2B/NS3 protease, sequence (P14340 1476-2093 limits assumed): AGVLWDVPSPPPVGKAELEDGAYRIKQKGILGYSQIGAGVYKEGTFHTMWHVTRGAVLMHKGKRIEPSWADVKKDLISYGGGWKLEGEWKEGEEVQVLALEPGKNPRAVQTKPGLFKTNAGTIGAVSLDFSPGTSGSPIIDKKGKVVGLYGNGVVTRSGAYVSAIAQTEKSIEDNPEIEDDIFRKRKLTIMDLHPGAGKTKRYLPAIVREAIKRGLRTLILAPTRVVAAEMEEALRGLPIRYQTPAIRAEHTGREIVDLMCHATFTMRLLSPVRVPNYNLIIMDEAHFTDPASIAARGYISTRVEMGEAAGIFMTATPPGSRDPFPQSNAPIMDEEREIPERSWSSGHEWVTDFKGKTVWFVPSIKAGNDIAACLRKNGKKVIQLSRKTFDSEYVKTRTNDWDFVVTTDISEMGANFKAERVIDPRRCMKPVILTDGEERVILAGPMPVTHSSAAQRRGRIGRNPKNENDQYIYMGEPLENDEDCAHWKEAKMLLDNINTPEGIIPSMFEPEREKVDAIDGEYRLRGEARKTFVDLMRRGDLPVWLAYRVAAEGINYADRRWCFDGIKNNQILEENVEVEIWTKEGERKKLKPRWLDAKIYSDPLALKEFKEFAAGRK
# DENV2 NS2B/NS3 protease, sequence (P14340 1346-1475 partner limits assumed): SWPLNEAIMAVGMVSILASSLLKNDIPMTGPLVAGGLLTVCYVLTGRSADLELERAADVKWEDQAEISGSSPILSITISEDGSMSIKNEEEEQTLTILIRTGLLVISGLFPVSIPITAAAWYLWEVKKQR
SMILES,IC50 (DENV2 NS2B/NS3 protease),inhibition at 50 µM (DENV2 NS2B/NS3 protease),Ki (DEN2 serine protease)
"O=C1C(=Cc2ccc([N+](=O)[O-])cc2)CN(CC(=O)c2ccc(F)cc2)CC1=Cc1ccc([N+](=O)[O-])cc1 [Compound 4e, 1-(2-(4-Fluorophenyl)-2-oxoethyl)-3,5-bis(4-nitrobenzylidene)piperidin-4-one]",15.2 ± 1.1 µM,> 10%,
"COc1ccc(C(=O)CN2CC(=Cc3ccc([N+](=O)[O-])cc3)C(=O)C(=Cc3ccc([N+](=O)[O-])cc3)C2)cc1 [Compound 4j, 1-(2-(4-Methoxyphenyl)-2-oxoethyl)-3,5-bis(4-nitrobenzylidene)piperidin-4-one]",16.2 ± 1.3 µM,> 10%,
"COc1cc(O)c(C(=O)[C@@H]2[C@H](CC=C(C)C)C(C)=CC[C@H]2c2ccccc2)c(O)c1 [Panduratin A, panduratin A, reference compound]",57.3 ± 1.3 µM,,25 µM
CC(C)=CC[C@@H]1C(C)=CC[C@@H](c2ccccc2)[C@@H]1C(=O)c1c(O)cc(O)cc1O [4-hydroxypanduratin A],,,21 µM
